Data taken from ChEMBL document CHEMBL1142018, “Discovery and SAR of new benzazepines as potent and selective 5-HT(2C) receptor agonists for the treatment of obesity” (Bioorg Med Chem Lett, 2005).

Experiments:
[1] = molecular target: T1, 5-hydroxytryptamine receptor 2B (Homo sapiens, UniProt P41595); experiment: Effective concentration towards 5-hydroxytryptamine 2B receptors transfected in HEK293 cells was determined by measuring [3H]phosphoinositol release; type: functional, cell-based
Summary of the method: (§1)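 Functional agonism at human 5-HT2A, 5-HT2B or 5-HT2C receptors (the 2C as the INI isoform). Receptors were transiently transfected into HEK-293 cells, and the read-out was [³H]phosphoinositol turnover.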

[2] = molecular target: T2, 5-hydroxytryptamine receptor 2C (Homo sapiens, UniProt P28335); experiment: Effective concentration towards 5-hydroxytryptamine 2C receptors transfected in HEK293 cells was determined by measuring [3H]phosphoinositol release; type: functional, cell-based; summary of the method: as §1
T2 sequence (P28335 whole entry): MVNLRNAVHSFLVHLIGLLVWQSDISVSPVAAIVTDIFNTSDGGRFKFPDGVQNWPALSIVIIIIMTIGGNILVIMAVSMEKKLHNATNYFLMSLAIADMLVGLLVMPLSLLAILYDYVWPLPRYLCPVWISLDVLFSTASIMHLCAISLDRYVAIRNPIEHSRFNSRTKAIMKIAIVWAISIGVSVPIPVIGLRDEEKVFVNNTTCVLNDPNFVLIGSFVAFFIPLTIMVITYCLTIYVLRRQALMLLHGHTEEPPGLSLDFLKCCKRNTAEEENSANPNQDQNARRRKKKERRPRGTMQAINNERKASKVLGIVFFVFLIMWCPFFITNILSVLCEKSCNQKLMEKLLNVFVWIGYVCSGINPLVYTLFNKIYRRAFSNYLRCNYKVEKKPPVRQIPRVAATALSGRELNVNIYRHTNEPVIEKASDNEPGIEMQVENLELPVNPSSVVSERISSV

[3] = molecular target: T3, 5-hydroxytryptamine receptor 2A (Homo sapiens, UniProt P28223); experiment: Effective concentration towards 5-hydroxytryptamine 2A receptors transfected in HEK293 cells was determined by measuring [3H]phosphoinositol release; type: functional, cell-based; summary of the method: as §1
T3 sequence (P28223 whole entry): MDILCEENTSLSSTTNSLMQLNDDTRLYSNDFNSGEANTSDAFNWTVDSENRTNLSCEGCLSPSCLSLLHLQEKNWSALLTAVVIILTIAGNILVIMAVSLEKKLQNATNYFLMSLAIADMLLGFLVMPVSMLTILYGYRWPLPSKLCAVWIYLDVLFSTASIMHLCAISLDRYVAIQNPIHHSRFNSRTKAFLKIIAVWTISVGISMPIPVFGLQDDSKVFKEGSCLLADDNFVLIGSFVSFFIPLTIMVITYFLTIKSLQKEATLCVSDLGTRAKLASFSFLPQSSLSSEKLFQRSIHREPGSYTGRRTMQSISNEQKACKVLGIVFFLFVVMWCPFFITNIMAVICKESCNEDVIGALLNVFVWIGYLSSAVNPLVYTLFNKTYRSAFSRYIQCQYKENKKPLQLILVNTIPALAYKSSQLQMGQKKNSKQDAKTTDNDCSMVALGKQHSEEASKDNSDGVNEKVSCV

[4] = molecular target: T4, 5-hydroxytryptamine receptor 2C (Homo sapiens) (UniProt P28335); experiment: Percentage maximum response relative to serotonin towards 5-hydroxytryptamine 2C receptor in HEK293 cells; type: functional, cell-based; summary of the method: as §1
T4 sequence (whole entry): T2 sequence (P28335 whole entry)

[5] = molecular target: T3, 5-hydroxytryptamine receptor 2A; experiment: Percentage maximum response relative to serotonin towards 5-hydroxytryptamine 2A receptor in HEK293 cells; type: functional, cell-based; summary of the method: as §1
[6] = molecular target: T1, 5-hydroxytryptamine receptor 2B; experiment: Percentage maximum response relative to serotonin towards 5-hydroxytryptamine 2B receptor in HEK293 cells; type: functional, cell-based; summary of the method: as §1
[7] = test system: Rattus norvegicus; experiment: Effect on food intake after 6 hr of injection of compound by oral gavage and compared to vehicle control rats (n = 8); decreased food intake by range 10-40 mg/kg; type: functional
[8] = molecular target: T1, 5-hydroxytryptamine receptor 2B; experiment: Percentage maximum response relative to serotonin towards 5-hydroxytryptamine 2B receptor at 10 uM concentration in HEK293 cells; type: functional, cell-based
[9] = Rattus norvegicus, po, 6 h, read-out: ED50

T1 sequence (P41595 whole entry, canonical isoform): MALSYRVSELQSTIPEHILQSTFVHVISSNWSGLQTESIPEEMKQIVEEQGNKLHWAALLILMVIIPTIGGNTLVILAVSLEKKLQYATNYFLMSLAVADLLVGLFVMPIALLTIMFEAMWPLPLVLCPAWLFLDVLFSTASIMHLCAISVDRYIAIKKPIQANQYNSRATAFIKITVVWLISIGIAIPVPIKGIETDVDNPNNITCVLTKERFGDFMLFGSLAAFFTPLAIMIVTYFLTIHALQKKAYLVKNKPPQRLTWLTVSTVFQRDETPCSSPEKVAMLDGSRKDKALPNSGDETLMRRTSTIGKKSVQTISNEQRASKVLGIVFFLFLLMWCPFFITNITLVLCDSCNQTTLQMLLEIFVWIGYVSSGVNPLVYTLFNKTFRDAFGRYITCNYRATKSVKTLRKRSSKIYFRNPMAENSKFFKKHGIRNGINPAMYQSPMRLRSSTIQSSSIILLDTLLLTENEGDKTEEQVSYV

Structure (SMILES)	EC50 ([1]; read-out: EC50)	EC50 [2]	EC50 ([3]; read-out: EC50)	also measured
CC1CNCCc2c(Cl)cccc21 (configuration not stated)	> 5000 nM	860 nM	> 5000 nM	
COc1cc2c(cc1Br)[C@H](C)CNCC2	30 nM	5 nM	30 nM	
C[C@H]1CNCCc2ccc(Cl)cc21				Maximum response [4]: 100%; Maximum response [5]: 70%; Maximum response [6]: 100%
CCC1CNCCc2cc(OC)c(Br)cc21 (configuration not stated)	40 nM	11 nM	100 nM	
CC1CNCCc2cc(Cl)ccc21 (configuration not stated)	530 nM	35 nM	150 nM	
COc1cc2c(cc1I)C(C)CNCC2 (configuration not stated)	64 nM	2 nM	61 nM	ED50 [7]: 40 mg/kg
CC1CNCCc2ccc(F)cc21 (configuration not stated)	> 10000 nM	410 nM	1600 nM	
COc1ccc2c(c1)C(C)CNCC2 (configuration not stated)	780 nM	420 nM	940 nM	
CC1CNCCc2ccc(Cl)c(Cl)c21 (configuration not stated)	1800 nM	6 nM	220 nM	ED50 [7, 9]: 40 mg/kg
COc1cc2c(cc1Br)[C@@H](C)CNCC2	220 nM	3 nM	80 nM	
CC1CNCCc2ccc(Br)cc21 (configuration not stated)	1500 nM	12 nM	510 nM	
COc1cc2c(cc1C(F)(F)F)C(C)CNCC2 (configuration not stated)	130 nM	4 nM	42 nM	
CC1CNCCc2cc(O)c(Br)cc21 (configuration not stated)	190 nM	3 nM	63 nM	
COc1cc2c(cc1Cl)C(C)CNCC2 (configuration not stated)	140 nM	11 nM	80 nM	ED50 [7, 9]: 40 mg/kg
C[C@@H]1CNCCc2ccc(Cl)cc21				Maximum response [4]: 100%; Maximum response [5]: 70%; Maximum response [6]: 100%
CC1CNCCc2cccc(Cl)c21 (configuration not stated)	> 5000 nM	930 nM	> 5000 nM	
C[C@H]1CNCCc2ccc(Cl)c(Cl)c21	> 10000 nM	230 nM	2400 nM	Maximum response [4]: 85%; Maximum response [5]: 100%

Structure (SMILES)	EC50 ([1]; read-out: EC50)	EC50 [2]	EC50 ([3]; read-out: EC50)	also measured
CC1CNCCc2cc(OCc3ccccc3)c(Br)cc21 (configuration not stated)	> 10000 nM	56 nM	22 nM	
CC1CNCCc2cc(Cl)c(Cl)cc21 (configuration not stated)	78 nM	4 nM	16 nM	ED50 [7, 9]: 40 mg/kg
CC1CNCCc2ccccc21 (configuration not stated)	> 5000 nM	340 nM	1600 nM	
CC1CNCCc2ccc(C(F)(F)F)cc21 (configuration not stated)	380 nM	7 nM	100 nM	ED50 [7, 9]: 40 mg/kg
COc1cc2c(cc1Br)C(C(C)C)CNCC2 (configuration not stated)	1000 nM	160 nM		EC50 ([3]; hek293): Not Active
COc1ccc2c(c1)CCNCC2C (configuration not stated)		2000 nM	> 10000 nM	EC50 ([1]; hek293): Not Active
CC1CNCCc2ccc(Cl)c(F)c21 (configuration not stated)	> 10000 nM	22 nM	840 nM	ED50 [7, 9]: 40 mg/kg
CC1CNCCc2cc(F)c(Cl)cc21 (configuration not stated)	360 nM	7 nM	72 nM	ED50 [7, 9]: 40 mg/kg
COc1cc2c(cc1Br)CCNCC2	400 nM	8 nM	100 nM	
CCOc1cc2c(cc1Br)C(C)CNCC2 (configuration not stated)	180 nM	28 nM	110 nM	
C[C@@H]1CNCCc2ccc(Cl)c(Cl)c21		3 nM	135 nM	Maximum response [4]: 90%; Maximum response [8]: 25%; Maximum response [5]: 35%
CC1CNCCc2ccc(Cl)cc21 (configuration not stated)				ED50 [7, 9]: 40 mg/kg
Clc1ccc2c(c1)CCNCC2	1000 nM	12 nM	90 nM	Maximum response [4]: 85%; Maximum response [5]: 100%; Maximum response [6]: 100%
CC1CNCCc2c(Cl)cc(Cl)cc21 (configuration not stated)	840 nM	20 nM	170 nM	
COc1cc2c(cc1Br)C(C)CNCC2 (configuration not stated)	100 nM	5 nM	80 nM	ED50 [7, 9]: 40 mg/kg
CC(C)Oc1cc2c(cc1Br)C(C)CNCC2 (configuration not stated)	230 nM	68 nM	97 nM	
